Experimental data: ChEMBL document CHEMBL5260841, “Discovery of N-(4-(6-Acetamidopyrimidin-4-yloxy)phenyl)-2-(2-(trifluoromethyl)phenyl)acetamide (CHMFL-FLT3-335) as a Potent FMS-like Tyrosine Kinase 3 Internal Tandem Duplication (FLT3-ITD) Mutant Selective Inhibitor for Acute Myeloid Leukemia” (J Med Chem, 2019)

Experiments:
[1] = test system: OCI-AML2; assay: Antiproliferative activity against human OCI-AML2 cells transfected with wild type FLT3 assessed as cell growth inhibition incubated for 72 hrs by CCK-8 assay; type: functional
Procedure, shortened: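 Cells kept at 37 °C, 5% CO2. MV4-11 grown in IMDM with 10% FBS. MOLM13, MOLM14, U937 and HL-60 grown in RPMI 1640 with 10% FBS. OCI-AML-2 grown in α-MEM with 20% FBS. Seeded at 1500-3000 cells/well and exposed to a concentration series for 72 h. Viability read by CCK8 absorbance at 450 nm.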

[2] = Apparent volume of distribution in Sprague-Dawley rat at 1 mg/kg, iv; type: ADME, organism-based; details: in vivo, read-out: Vz
Procedure, shortened: (§1)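 Sprague-Dawley rats dosed IV at 1 mg/kg or by oral gavage at 10 mg/kg. Parameters from plasma exposure: AUC(0-t), AUC(0-∞), MRT, T1/2, Tmax, Vz, CLz, Cmax. Values are mean ± SD from three animals.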

[3] = MRT (0 to t) in Sprague-Dawley rat at 10 mg/kg, po; type: ADME, organism-based; details: in vivo
Procedure, shortened: (§2)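 Sprague-Dawley rats were dosed either intravenously at 1 mg/kg or by oral gavage at 10 mg/kg. Plasma PK parameters were AUC(0-t), AUC(0-∞), MRT(0-t), T1/2, Tmax, Vz, CLz, Cmax and F%. Values are the mean ± SD of three independent animals.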

[4] = Tmax in Sprague-Dawley rat at 1 mg/kg, iv; type: ADME, organism-based; details: in vivo; procedure, shortened: as §2
[5] = AUC (0 to t) in Sprague-Dawley rat at 10 mg/kg, po; type: ADME, organism-based; parameters: dose 10 mg/kg, route po; details: in vivo; procedure, shortened: as §1
[6] = target: T1, Signal transducer and activator of transcription 5A (Homo sapiens) (UniProt P42229); assay: Inhibition of STAT5 phosphorylation at Tyr694 residue in human MOLM-13 cells harboring FLT3-ITD mutant incubated for 4 hrs by Western blot analysis; type: cell-based; details: dose 0.01-3 µM
T1 sequence (whole entry): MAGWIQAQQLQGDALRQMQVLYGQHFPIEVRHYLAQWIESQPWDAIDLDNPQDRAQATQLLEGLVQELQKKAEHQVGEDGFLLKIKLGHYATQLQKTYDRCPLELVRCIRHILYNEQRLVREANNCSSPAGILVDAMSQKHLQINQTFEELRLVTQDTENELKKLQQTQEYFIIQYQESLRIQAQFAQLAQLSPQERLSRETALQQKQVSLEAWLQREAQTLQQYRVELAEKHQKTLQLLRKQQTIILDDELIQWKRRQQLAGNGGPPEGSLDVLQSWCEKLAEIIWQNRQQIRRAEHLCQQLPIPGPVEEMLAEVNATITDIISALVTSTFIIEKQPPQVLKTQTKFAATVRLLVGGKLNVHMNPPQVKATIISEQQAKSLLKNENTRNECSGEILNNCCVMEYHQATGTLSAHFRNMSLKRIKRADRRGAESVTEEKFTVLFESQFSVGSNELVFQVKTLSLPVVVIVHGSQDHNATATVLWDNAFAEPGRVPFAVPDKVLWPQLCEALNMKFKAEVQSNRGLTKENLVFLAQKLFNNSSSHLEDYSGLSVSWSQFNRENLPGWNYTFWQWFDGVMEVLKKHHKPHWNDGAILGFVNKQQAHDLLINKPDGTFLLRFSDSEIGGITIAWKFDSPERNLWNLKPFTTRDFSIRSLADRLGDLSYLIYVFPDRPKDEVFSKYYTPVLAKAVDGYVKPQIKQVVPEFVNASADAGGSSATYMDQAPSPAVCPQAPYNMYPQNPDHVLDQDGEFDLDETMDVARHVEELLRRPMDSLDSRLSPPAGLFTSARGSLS
Procedure, shortened: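 Cells were exposed to the compound at a series of concentrations for 4 h, and whole-cell lysates were analysed by Western blot. MV4-11 cells were grown in IMDM with 10% FBS. MOLM13 and MOLM14 cells were grown in RPMI 1640 with 10% FBS. All cultures were kept at 37 °C with 5% CO2.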

[7] = test system: BaF3; assay: Antiproliferative activity against mouse BaF3 cells transfected with FLT3 ITD F691L mutant assessed as cell growth inhibition incubated for 72 hrs by CCK-8 assay; type: functional
Procedure, shortened: (§3)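 Kinase-transformed isogenic BaF3 lines grown in RPMI 1640 with 10% FBS, 2% L-glutamine and pen/strep at 37 °C, 5% CO2. Seeded at 1500-3000 cells/well and treated with a compound concentration series for 72 h. Viability read by CCK8 absorbance at 450 nm.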

[8] = test system: BaF3; assay: Antiproliferative activity against mouse BaF3 cells transfected with FLT3 ITD mutant harboring DFREYE sequence from MOLM-13 cells assessed as cell growth inhibition incubated for 72 hrs by CCK-8 assay; type: functional; procedure, shortened: as §3
[9] = test system: MV4-11; assay: Antitumor activity against human MV4-11 cells xenografted in nu/nu mouse assessed as increase in tumor cell apoptosis administered orally via gavage for 28 days by tunel staining based immunohistochemical analysis; type: functional; details: dose 25-100 mg/kg/day, route po, time 28.0 day
Procedure, shortened: (§4)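 Tumours taken from MV4-11 xenograft mice after 28 days of daily oral dosing. Tissue stained with HE, Ki-67 (proliferation) and TUNEL (apoptosis), and treated groups compared with the vehicle group.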

[10] = test system: MV4-11; assay: Antitumor activity against human MV4-11 cells xenografted in nu/nu mouse assessed as suppression of cell proliferation administered orally via gavage for 28 days by ki67 staining based immunohistochemical analysis; type: functional; details: dose 25-100 mg/kg/day, route po, time 28.0 day; procedure, shortened: as §4
[11] = test system: BaF3; assay: Antiproliferative activity against mouse BaF3 cells transfected with FLT3 ITD mutant assessed as cell growth inhibition incubated for 72 hrs by CCK-8 assay; type: functional; procedure, shortened: as §3
[12] = test system: BaF3; assay: Antiproliferative activity against mouse BaF3 cells transfected with FLT3 ITD mutant harboring HVDFREYEYD sequence from MV4-11 cells assessed as cell growth inhibition incubated for 72 hrs by CCK-8 assay; type: functional; procedure, shortened: as §3
[13] = test system: MV4-11; assay: Induction of apoptosis in human MV4-11 cells harboring FLT3-ITD mutant assessed as increase in cleaved caspase-3 level incubated for 24 hrs by Western blot analysis; type: functional, cell-based; details: dose 0.1-3 µM
[14] = target: Platelet-derived growth factor receptor alpha (Homo sapiens, UniProt P16234); assay: Inhibition of PDGFRalpha (unknown origin) assessed as residual activity at 1 uM preincubated for 60 mins followed by ATP addition and measured after 1 hr by ADP-Glo assay relative to control; details: time 2.0 hrs
Chain of Platelet-derived growth factor receptor alpha (P16234 whole entry): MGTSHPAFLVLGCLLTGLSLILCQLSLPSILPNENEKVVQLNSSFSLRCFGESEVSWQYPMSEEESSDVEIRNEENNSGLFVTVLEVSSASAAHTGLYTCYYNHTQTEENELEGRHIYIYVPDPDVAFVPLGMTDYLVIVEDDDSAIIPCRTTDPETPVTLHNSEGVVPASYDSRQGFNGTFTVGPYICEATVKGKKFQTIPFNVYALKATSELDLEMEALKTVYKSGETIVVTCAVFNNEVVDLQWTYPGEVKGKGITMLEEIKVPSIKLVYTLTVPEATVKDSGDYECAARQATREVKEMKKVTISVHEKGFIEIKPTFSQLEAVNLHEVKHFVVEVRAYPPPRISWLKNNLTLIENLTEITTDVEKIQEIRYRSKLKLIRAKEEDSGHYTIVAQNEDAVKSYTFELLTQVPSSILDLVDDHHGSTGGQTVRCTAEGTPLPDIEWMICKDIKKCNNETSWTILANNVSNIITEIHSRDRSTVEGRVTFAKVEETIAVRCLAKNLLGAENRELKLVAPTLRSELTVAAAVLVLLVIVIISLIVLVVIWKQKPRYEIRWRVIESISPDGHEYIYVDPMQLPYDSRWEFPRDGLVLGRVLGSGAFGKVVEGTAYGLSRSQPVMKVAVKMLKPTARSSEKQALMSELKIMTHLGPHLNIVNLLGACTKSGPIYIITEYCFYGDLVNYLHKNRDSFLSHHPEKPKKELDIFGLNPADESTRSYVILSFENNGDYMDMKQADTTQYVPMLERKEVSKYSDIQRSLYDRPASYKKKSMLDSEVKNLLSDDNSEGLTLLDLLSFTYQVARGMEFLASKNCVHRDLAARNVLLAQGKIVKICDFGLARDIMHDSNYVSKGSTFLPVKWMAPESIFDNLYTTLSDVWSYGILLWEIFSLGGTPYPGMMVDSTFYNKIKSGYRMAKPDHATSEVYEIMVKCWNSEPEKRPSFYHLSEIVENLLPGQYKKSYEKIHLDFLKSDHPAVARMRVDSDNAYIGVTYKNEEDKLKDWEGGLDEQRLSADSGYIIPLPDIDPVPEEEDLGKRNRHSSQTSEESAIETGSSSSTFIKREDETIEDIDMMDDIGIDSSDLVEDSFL

GI50 [1]: > 10 µM
Vd [2]: 1.2 L/kg
MRT last [3]: 4.5 h
Tmax [4]: 1.2 min
AUC(0-t) [5]: 26700 ng·h/mL
inhibition [6]: Dose-Dependent Effect
GI50 [7]: > 10 µM
GI50 [8]: 0.082 µM
GI50 [11]: 0.032 µM
GI50 [12]: 0.032 µM
Activity [14]: 3.3%
SMILES: CC(=O)Nc1cc(Oc2ccc(NC(=O)Cc3ccccc3C(F)(F)F)cc2)ncn1
Activity [9]: Dose-Dependent Effect
Activity [10]: Dose-Dependent Effect
Activity [13]: Dose-Dependent Effect
